Results as given in ChEMBL document CHEMBL1144383, “A new development of matrix metalloproteinase inhibitors: twin hydroxamic acids as potent inhibitors of MMPs” (Bioorg Med Chem Lett, 2005).

Columns and labels:
[1] = target: T1, Interstitial collagenase (Homo sapiens, UniProt P03956); experiment: Inhibition of Matrix metalloprotease-1 in MMPi assay
T1 sequence (P03956 whole entry): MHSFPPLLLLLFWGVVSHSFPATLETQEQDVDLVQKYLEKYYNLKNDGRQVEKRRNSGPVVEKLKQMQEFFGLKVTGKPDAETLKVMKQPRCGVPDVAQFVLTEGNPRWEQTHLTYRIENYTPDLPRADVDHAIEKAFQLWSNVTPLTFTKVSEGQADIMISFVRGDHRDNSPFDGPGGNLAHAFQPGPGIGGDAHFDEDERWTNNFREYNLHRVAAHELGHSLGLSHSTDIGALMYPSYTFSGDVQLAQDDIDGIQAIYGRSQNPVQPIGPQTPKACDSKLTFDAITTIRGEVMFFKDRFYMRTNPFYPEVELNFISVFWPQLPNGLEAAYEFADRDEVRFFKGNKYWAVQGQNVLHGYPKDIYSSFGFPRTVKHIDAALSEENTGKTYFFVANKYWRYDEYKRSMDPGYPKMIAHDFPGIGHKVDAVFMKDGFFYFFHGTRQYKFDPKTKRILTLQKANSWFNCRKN

[2] = target: Matrix metalloproteinase-9 (Homo sapiens, UniProt P14780); experiment: Inhibition of Matrix metalloprotease-9 in MMPi assay
Matrix metalloproteinase-9, sequence (P14780 whole entry): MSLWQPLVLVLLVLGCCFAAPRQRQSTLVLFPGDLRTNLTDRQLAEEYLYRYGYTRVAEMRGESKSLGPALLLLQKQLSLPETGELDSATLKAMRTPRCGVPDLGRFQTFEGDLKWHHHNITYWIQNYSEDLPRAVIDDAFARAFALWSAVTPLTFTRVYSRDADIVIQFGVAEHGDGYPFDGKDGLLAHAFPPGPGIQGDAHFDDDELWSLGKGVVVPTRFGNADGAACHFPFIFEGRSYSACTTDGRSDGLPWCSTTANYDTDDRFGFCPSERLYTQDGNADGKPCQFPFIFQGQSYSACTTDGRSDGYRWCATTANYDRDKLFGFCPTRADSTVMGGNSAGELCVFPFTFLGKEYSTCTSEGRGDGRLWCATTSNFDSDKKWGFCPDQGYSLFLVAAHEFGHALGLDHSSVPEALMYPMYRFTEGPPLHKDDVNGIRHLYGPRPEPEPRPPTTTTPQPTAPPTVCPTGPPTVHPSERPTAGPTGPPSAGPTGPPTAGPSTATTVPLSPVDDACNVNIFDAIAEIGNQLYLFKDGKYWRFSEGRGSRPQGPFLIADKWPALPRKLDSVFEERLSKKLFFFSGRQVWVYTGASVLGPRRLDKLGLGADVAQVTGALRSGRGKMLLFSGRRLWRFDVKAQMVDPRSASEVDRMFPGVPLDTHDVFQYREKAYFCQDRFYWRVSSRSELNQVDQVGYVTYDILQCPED

[3] = target: 72 kDa type IV collagenase (Homo sapiens, UniProt P08253); experiment: Inhibition of Matrix metalloprotease-2 in MMPi assay
72 kDa type IV collagenase, sequence (P08253 whole entry): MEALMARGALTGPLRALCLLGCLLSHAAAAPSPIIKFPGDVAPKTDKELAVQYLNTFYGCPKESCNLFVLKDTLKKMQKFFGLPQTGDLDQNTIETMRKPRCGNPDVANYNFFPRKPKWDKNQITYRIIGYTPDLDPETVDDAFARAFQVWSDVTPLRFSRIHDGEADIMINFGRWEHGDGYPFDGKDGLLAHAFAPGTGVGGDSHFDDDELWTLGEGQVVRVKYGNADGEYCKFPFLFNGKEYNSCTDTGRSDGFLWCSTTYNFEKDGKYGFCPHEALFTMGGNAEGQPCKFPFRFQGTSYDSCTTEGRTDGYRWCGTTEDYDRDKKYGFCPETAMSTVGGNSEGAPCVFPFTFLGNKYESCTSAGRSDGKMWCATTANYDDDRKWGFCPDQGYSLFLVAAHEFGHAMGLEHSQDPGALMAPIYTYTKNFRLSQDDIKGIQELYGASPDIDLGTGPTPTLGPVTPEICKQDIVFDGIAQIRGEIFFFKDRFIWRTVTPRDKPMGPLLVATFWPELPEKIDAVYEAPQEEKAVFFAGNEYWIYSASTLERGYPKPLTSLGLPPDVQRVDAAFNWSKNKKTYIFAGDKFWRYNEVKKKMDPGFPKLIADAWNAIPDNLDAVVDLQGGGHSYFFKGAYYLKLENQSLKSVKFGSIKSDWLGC

[4] = target: Matrix metalloproteinase-14 (Homo sapiens, UniProt P50281); experiment: Inhibition of Matrix metalloprotease-14 in MMPi assay
[5] = system: HT-1080; experiment: Cytotoxicity as percentage of dead cells at 5 uM using Trypan Blue test on HT1080 cells; type: functional, Homo sapiens
How it was run: (§1)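 HT1080 cells stably transfected to overexpress MT1-MMP, seeded at 10⁵ cells/well and kept overnight at 37 °C. Washed free of serum, then given serum-free DMEM with insulin, transferrin and selenium. Compound added at 0, 1, 5 or 10 (micromolar) to duplicate wells for 24 h. Trypsinized cells mixed 1:1 with 0.4% trypan blue for 5 min. Blue-stained and total cells counted on haemocytometer upper and lower grids. % dead = mean of duplicates minus untreated wells.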

[6] = system: HT-1080; experiment: Cytotoxicity as percentage of dead cells at 10 uM using Trypan Blue test on HT1080 cells; type: functional, Homo sapiens; how it was run: as §1
[7] = system: Matrix metalloproteinase-14; experiment: Inhibition of Matrix metalloprotease-14 in MMPi assay
[8] = system: HT-1080; experiment: Cytotoxicity as percentage of dead cells at 1 uM using Trypan Blue test on HT1080 cells; type: functional, Homo sapiens; how it was run: as §1

CC(C)ON([C@H](CCNC(=O)c1cccc(C(=O)NCC[C@H](C(=O)NO)N(OC(C)C)S(=O)(=O)c2ccc(-c3ccccc3)cc2)c1)C(=O)NO)S(=O)(=O)c1ccc(-c2ccccc2)cc1
IC50 [1]: 10000 nM | IC50 [2]: 983 nM | IC50 [3]: 197 nM | IC50 [4]: 1490 nM

CC(C)ON([C@H](CCNC(=O)CCCNC(=O)c1cccc(C(=O)NCCCC(=O)NCC[C@H](C(=O)NO)N(OC(C)C)S(=O)(=O)c2ccc(-c3ccccc3)cc2)c1)C(=O)NO)S(=O)(=O)c1ccc(-c2ccccc2)cc1
IC50 [1]: 397 nM | IC50 [2]: 8.3 nM | IC50 [3]: 9.8 nM | Dead cells [5]: 5% | Dead cells [6]: 10% | IC50 [7]: 34 nM | Dead cells [8]: 0%

CC(C)ON([C@H](CCNC(=O)OCc1ccccc1)C(=O)NO)S(=O)(=O)c1ccc(-c2ccccc2)cc1
IC50 [1]: > 3000 nM | Dead cells [5]: 20% | Dead cells [6]: 35% | Dead cells [8]: 4%

CC(C)ON([C@H](CCNC(=O)c1cccc(C(=O)NCC[C@H](C(=O)O)N(OC(C)C)S(=O)(=O)c2ccc(-c3ccccc3)cc2)c1)C(=O)O)S(=O)(=O)c1ccc(-c2ccccc2)cc1
IC50 [2]: > 30000 nM | IC50 [3]: > 1000 nM
